Laboratory results taken from ChEMBL document CHEMBL1125548, “Synthesis and pharmacological studies of N-substituted 6-[(2-aminoethyl)amino]-1,3-dimethyl-2,4(1H,3H)-pyrimidinediones, novel class III antiarrhythmic agents” (1992).

What was measured:
Canis familiaris [1] = assay: Percentage change of the duration of action potential at 75% repolarization was measured before and after the administration at 10.0 ug/mL; assay type: functional, Canis lupus familiaris
Method in brief: (§1)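 Canine right-ventricular Purkinje fibers (mongrel dogs 7–11 kg, thiopental-anesthetized) superfused with Tyrode's (pH 7.5, 36 °C, gassed 95% O2/5% CO2). Compounds diluted from 1 mM water stock and added cumulatively. Readings taken 20 min after solution exchange. Result given as percent change in action potential duration.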

Canis familiaris [2] = assay: The percentage change of the duration of action potential at 75% repolarization was measured before and after the administration at 3.0 ug/mL; assay type: functional, Canis lupus familiaris; method in brief: as §1
Canis familiaris [3] = assay: The percentage change in the effective refractory period was measured before and after the administration at 0.1 mg/kg; assay type: functional, Canis lupus familiaris; conditions: dose 1.0 mg/kg; in the assay text read “1.0 mg/kg” for “0.1 mg/kg”
Method in brief: (§2)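 In vivo, mongrel dogs of either sex (7–13 kg), anesthetized with pentobarbital sodium 30 mg/kg iv. Left femoral artery cannulated for arterial pressure, femoral vein for drug dosing. Effective refractory period measured before and after administration.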

Canis familiaris [4] = assay: The percentage change of the duration of action potential at 75% repolarization was measured before and after the administration at 1.0 ug/mL; assay type: functional, Canis lupus familiaris; method in brief: as §1
Canis familiaris [5] = assay: Concentration required for 50% inhibition of tachycardia induced by isoproterenol (0.5ug/mL, iv) in anesthetized dog; assay type: functional; conditions: Canis lupus familiaris, read-out: ID50 (the source's name)
Canis familiaris [6] = assay: The prolongation effect of the atrial and ventricular effective refractory period was measured before and after the administration at 0.1 mg/kg; assay type: functional, Canis lupus familiaris, Cardiac atrium; conditions: dose 1.0 mg/kg; in the assay text read “1.0 mg/kg” for “0.1 mg/kg”; method in brief: as §2
Canis familiaris [7] = assay: The prolongation effect of the atrial and ventricular effective refractory period was measured before and after the administration at 0.3 mg/kg; assay type: functional, Canis lupus familiaris, Cardiac atrium; method in brief: as §2
Canis familiaris [8] = assay: The prolongation effect of the atrial and ventricular effective refractory period was measured before and after the administration at 3 mg/kg; assay type: functional, Canis lupus familiaris, Cardiac atrium; method in brief: as §2
Canis familiaris [9] = organism: Canis familiaris; assay: Action potential amplitude at 0 (ug/mL) concentration; assay type: functional, Canis lupus familiaris
Method in brief: (§3)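 Purkinje fibers from right ventricle of mongrel dogs (7–11 kg, thiopental sodium 30 mg/kg iv), superfused in organ bath with Tyrode's solution (pH 7.5, 95% O2/5% CO2) at 36 °C. Compounds from 1 mM aqueous stock diluted in Tyrode's, given cumulatively. Data taken 20 min after each solution change. Means ± SD of seven experiments.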

Canis familiaris [10] = organism: Canis familiaris; assay: Action potential amplitude at 0.1(ug/mL) concentration; assay type: functional, Canis lupus familiaris; method in brief: as §3
Canis familiaris [11] = organism: Canis familiaris; assay: Action potential amplitude at 0.3(ug/mL) concentration; assay type: functional, Canis lupus familiaris; method in brief: as §3
Canis familiaris [12] = organism: Canis familiaris; assay: Action potential amplitude at 1(ug/mL) concentration; assay type: functional, Canis lupus familiaris; method in brief: as §3
Canis familiaris [13] = organism: Canis familiaris; assay: Action potential amplitude at 10(ug/mL) concentration; assay type: functional, Canis lupus familiaris; method in brief: as §3
Canis familiaris [14] = organism: Canis familiaris; assay: Action potential amplitude at 3(ug/mL) concentration; assay type: functional, Canis lupus familiaris; method in brief: as §3
Canis familiaris [15] = organism: Canis familiaris; assay: Action potential duration at 75% repolarization at 0(ug/mL) concentration; assay type: functional, Canis lupus familiaris; method in brief: as §3
Canis familiaris [16] = organism: Canis familiaris; assay: Action potential duration at 75% repolarization at 0.1(ug/mL) concentration; assay type: functional, Canis lupus familiaris; method in brief: as §3
Canis familiaris [17] = organism: Canis familiaris; assay: Action potential duration at 75% repolarization at 0.3(ug/mL) concentration; assay type: functional, Canis lupus familiaris; method in brief: as §3
Canis familiaris [18] = organism: Canis familiaris; assay: Action potential duration at 75% repolarization at 1(ug/mL) concentration; assay type: functional, Canis lupus familiaris; method in brief: as §3
Canis familiaris [19] = organism: Canis familiaris; assay: Action potential duration at 75% repolarization at 10(ug/mL) concentration; assay type: functional, Canis lupus familiaris; method in brief: as §3
Canis familiaris [20] = organism: Canis familiaris; assay: Action potential duration at 75% repolarization at 3(ug/mL) concentration; assay type: functional, Canis lupus familiaris; method in brief: as §3
Canis familiaris [21] = organism: Canis familiaris; assay: Action potential duration at 90% repolarization at 0(ug/mL) concentration; assay type: functional, Canis lupus familiaris; method in brief: as §3
Canis familiaris [22] = organism: Canis familiaris; assay: Action potential duration at 90% repolarization at 0.1(ug/mL) concentration; assay type: functional, Canis lupus familiaris; method in brief: as §3
Canis familiaris [23] = organism: Canis familiaris; assay: Action potential duration at 90% repolarization at 0.3(ug/mL) concentration; assay type: functional, Canis lupus familiaris; method in brief: as §3
Canis familiaris [24] = organism: Canis familiaris; assay: Action potential duration at 90% repolarization at 1(ug/mL) concentration; assay type: functional, Canis lupus familiaris; method in brief: as §3
Canis familiaris [25] = organism: Canis familiaris; assay: Action potential duration at 90% repolarization at 10(ug/mL) concentration; assay type: functional, Canis lupus familiaris; method in brief: as §3
Canis familiaris [26] = organism: Canis familiaris; assay: Action potential duration at 90% repolarization at 3(ug/mL) concentration; assay type: functional, Canis lupus familiaris; method in brief: as §3
Canis familiaris [27] = organism: Canis familiaris; assay: Resting membrane potential at 0 (ug/mL) concentration; assay type: functional; conditions: Canis lupus familiaris; method in brief: as §3
Canis familiaris [28] = organism: Canis familiaris; assay: Resting membrane potential at 0.3 (ug/mL) concentration; assay type: functional; conditions: Canis lupus familiaris; method in brief: as §3
Canis familiaris [29] = organism: Canis familiaris; assay: Resting membrane potential at 1 (ug/mL) concentration; assay type: functional; conditions: Canis lupus familiaris; method in brief: as §3
Canis familiaris [30] = organism: Canis familiaris; assay: Resting membrane potential at 10 (ug/mL) concentration; assay type: functional; conditions: Canis lupus familiaris; method in brief: as §3
Canis familiaris [31] = organism: Canis familiaris; assay: Resting membrane potential at 3(ug/mL) concentration; assay type: functional; conditions: Canis lupus familiaris; method in brief: as §3
Canis familiaris [32] = organism: Canis familiaris; assay: Maximum upstroke velocity of the compound at 0 (ug/mL) concentration; assay type: functional, Canis lupus familiaris; method in brief: as §3
Canis familiaris [33] = organism: Canis familiaris; assay: Maximum upstroke velocity of the compound at 0.1 (ug/mL) concentration; assay type: functional, Canis lupus familiaris; method in brief: as §3
Canis familiaris [34] = organism: Canis familiaris; assay: Maximum upstroke velocity of the compound at 0.3 (ug/mL) concentration; assay type: functional, Canis lupus familiaris; method in brief: as §3
Canis familiaris [35] = organism: Canis familiaris; assay: Maximum upstroke velocity of the compound at 1 (ug/mL) concentration; assay type: functional, Canis lupus familiaris; method in brief: as §3
Canis familiaris [36] = organism: Canis familiaris; assay: Maximum upstroke velocity of the compound at 10 (ug/mL) concentration; assay type: functional, Canis lupus familiaris; method in brief: as §3
Canis familiaris [37] = organism: Canis familiaris; assay: Maximum upstroke velocity of the compound at 3 (ug/mL) concentration; assay type: functional, Canis lupus familiaris; method in brief: as §3
Canis familiaris [38] = organism: Canis familiaris; assay: Action potential duration at 50% repolarization at 0 ug/mL concentration; assay type: functional, Canis lupus familiaris; method in brief: as §3
Canis familiaris [39] = organism: Canis familiaris; assay: Action potential duration at 50% repolarization at 0.1(ug/mL) concentration; assay type: functional, Canis lupus familiaris; method in brief: as §3
Canis familiaris [40] = organism: Canis familiaris; assay: Action potential duration at 50% repolarization at 0.3(ug/mL) concentration; assay type: functional, Canis lupus familiaris; method in brief: as §3
Canis familiaris [41] = organism: Canis familiaris; assay: Action potential duration at 50% repolarization at 1(ug/mL) concentration; assay type: functional, Canis lupus familiaris; method in brief: as §3
Canis familiaris [42] = organism: Canis familiaris; assay: Action potential duration at 50% repolarization at 10(ug/mL) concentration; assay type: functional, Canis lupus familiaris; method in brief: as §3
Canis familiaris [43] = organism: Canis familiaris; assay: Action potential duration at 50% repolarization at 3(ug/mL) concentration; assay type: functional, Canis lupus familiaris; method in brief: as §3
Canis familiaris [44] = organism: Canis familiaris; assay: Resting membrane potential at 0.1 (ug/mL) concentration; assay type: functional; conditions: Canis lupus familiaris; method in brief: as §3

Cl.Cn1c(N2CCN(CCCOc3ccccc3[N+](=O)[O-])CC2)cc(=O)n(C)c1=O
APD75 (Canis familiaris [1]): 39% | APD75 (Canis familiaris [2]): 18% | ERP (Canis familiaris [3]): 6.8%

Cn1c(NCCNCCCOc2ccccc2)cc(=O)n(C)c1=O
APD75 (Canis familiaris [4]): 4% | APD75 (Canis familiaris [2]): 11.9% | ED50 (Canis familiaris [5]): 0.1 mg/kg

Cl.Cn1c(N2CCN(CCCOc3ccc(Cl)cc3)CC2)cc(=O)n(C)c1=O
APD75 (Canis familiaris [4]): 14% | APD75 (Canis familiaris [2]): 25% | ERP (Canis familiaris [6]): 13% | ERP (Canis familiaris [7]): 6.3% | ERP (Canis familiaris [8]): 24.3%

Cl.Cn1c(NCCN(CCO)CCCc2ccc([N+](=O)[O-])cc2)cc(=O)n(C)c1=O
APA (Canis familiaris [9]): 104 mV | APA (Canis familiaris [10]): 101 mV | APA (Canis familiaris [11]): 102 mV | APA (Canis familiaris [12]): 103 mV | APA (Canis familiaris [13]): 107 mV | APA (Canis familiaris [14]): 104 mV | APD75 (Canis familiaris [15]): 313 ms | APD75 (Canis familiaris [16]): 340 ms | APD75 (Canis familiaris [17]): 372 ms | APD75 (Canis familiaris [18]): 428 ms | APD75 (Canis familiaris [19]): 529 ms | APD75 (Canis familiaris [20]): 485 ms | APD75 (Canis familiaris [4]): 22% | APD75 (Canis familiaris [2]): 38% | APD90 (Canis familiaris [21]): 344 ms | APD90 (Canis familiaris [22]): 371 ms | APD90 (Canis familiaris [23]): 409 ms | APD90 (Canis familiaris [24]): 471 ms | APD90 (Canis familiaris [25]): 584 ms | APD90 (Canis familiaris [26]): 533 ms | RMP (Canis familiaris [27]): -88 mV | RMP (Canis familiaris [28]): -87 mV | RMP (Canis familiaris [29]): -87 mV | RMP (Canis familiaris [30]): -90 mV | RMP (Canis familiaris [31]): -87 mV | Max dV/dt (Canis familiaris [32]): 356 V s-1 | Max dV/dt (Canis familiaris [33]): 351 V s-1 | Max dV/dt (Canis familiaris [34]): 348 V s-1 | Max dV/dt (Canis familiaris [35]): 344 V s-1 | Max dV/dt (Canis familiaris [36]): 339 V s-1 | Max dV/dt (Canis familiaris [37]): 341 V s-1 | APD50 (Canis familiaris [38]): 266 ms | APD50 (Canis familiaris [39]): 293 ms | APD50 (Canis familiaris [40]): 315 ms | APD50 (Canis familiaris [41]): 349 ms | APD50 (Canis familiaris [42]): 386 ms | APD50 (Canis familiaris [43]): 369 ms | RMP (Canis familiaris [44]): -85 mV

Cl.Cn1c(N2CCN(CCc3ccc([N+](=O)[O-])cc3)CC2)cc(=O)n(C)c1=O
APD75 (Canis familiaris [4]): 43%

CN(CCN(C)c1cc(=O)n(C)c(=O)n1C)CC(O)COc1ccccc1 (stereo unspecified)
APD75 (Canis familiaris [4]): 2.9% | APD75 (Canis familiaris [2]): 8% | ED50 (Canis familiaris [5]): 1 mg/kg

CCO.Cn1c(NCCNCC(O)COc2ccccc2)cc(=O)n(C)c1=O (stereo unspecified)
APD75 (Canis familiaris [1]): 10.1% | APD75 (Canis familiaris [2]): 6.9% | ED50 (Canis familiaris [5]): 0.01 mg/kg
